Test [1] deals with Mycobacterium tuberculosis. In words: Antituberculosis activity against Mycobacterium tuberculosis H37Ra by microplate alamar blue assay. The class given is functional. On the technique in general: The colour change of resazurin is a common sign of viable cells or microbes.
A further test has as its system KB. In words: Cytotoxicity against human KB cells. The class given is functional, cell-based. In outline:
(§1)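 Tested on human epidermoid carcinoma (KB), breast cancer (BC1) and small cell lung cancer (NCI-H187) cell lines. Growth was read by a colorimetric method following Skehan and co-workers. Ellipticine was run as the reference substance.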

Test [2] in a line: Cytotoxicity against human BC1 cells. The class given is functional, cell-based. In a few lines:
as §1

Another test relates to Plasmodium falciparum. In words: Antimalarial activity against multidrug-resistant Plasmodium falciparum K1 in [3H]hypoxanthine incorporation microculture radioisotope assay. The class given is functional, organism-based. In a few lines:
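P. falciparum K1 maintained in culture by the Trager and Jensen method. Growth was measured in vitro by [3H]-hypoxanthine uptake in a microculture radioisotope format (Desjardins method). IC50 is the concentration giving 50% reduction in parasite growth. Artemisinin was the standard.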

The test system of a further test is NCI-H187. In words: Cytotoxicity against human NCI-H187 cells. The class given is functional, cell-based. In outline:
as §1

In brackets after ≈: the same amount, converted by molar mass. Activity calls are given as the source filed them. The calls are words filed in the database; no cut-off is given here.

A word on the IC50: it is the concentration that gives 50% inhibition. Read a high IC50 as weaker potency in that assay. For the compound `C=C1CC[C@@H]2O[C@]2(C)CC[C@@H]2[C@@H]1CC2(C)C`, the result in test [1] was inactive. Further, the half-maximal inhibitory concentration (IC50) was over 5 mg/L in the test on KB, over 5 mg/L in test [2], 2.8 mg/L (≈ 12.7 µM) in the test on Plasmodium falciparum and 19.5 mg/L (≈ 88.5 µM) in the test with NCI-H187.
On to `COc1cc2c(cc1O)[C@H](Cc1ccc(OC)c(OC)c1)N(C)CC2` [CODAMINE], for which, in test [1], the outcome was inactive. The concentration for half-maximal inhibition (IC50) in the test with KB is over 5 mg/L; in test [2], over 5 mg/L; with Plasmodium falciparum it was 4.2 mg/L (≈ 12.2 µM); with NCI-H187 it was over 5 mg/L.
By MIC is commonly meant the lowest concentration found to suppress growth. Compound `COc1ccc2c(c1)c(-c1c3c4c(cc5c(c4c4ccc(OC)cc14)OCO5)CCN3)c1c3c(cc4c(c32)OCO4)CCN1` [BIDEBILINE E] came in with an MIC in test [1] of 6.25 mg/L (≈ 10.7 µM). This compound also returned an IC50 with Plasmodium falciparum of 4.2 mg/L (≈ 7.18 µM).
For `NC[C@H]1O[C@H](O[C@H]2[C@H](O)[C@@H](O[C@H]3O[C@H](CO)[C@@H](O)[C@H](N)[C@H]3O)[C@H](N)C[C@@H]2N)[C@H](O)[C@@H](O)[C@@H]1O.O=S(=O)(O)O` [KANAMYCIN SULFATE], the minimal inhibitory concentration (MIC) in test [1] came out at 2.5 mg/L.
`CCCCC#CC#CC#CCCCCCCCC(=O)O`: the MIC in test [1] was 6.25 mg/L (≈ 22.9 µM). Moreover, the IC50 in the test on KB was over 5 mg/L; in test [2] it was 13 mg/L (≈ 47.7 µM); in the test with Plasmodium falciparum, 5 mg/L (≈ 18.4 µM); in the test on NCI-H187, over 5 mg/L.
`C/C1=C\CC/C(C)=C/CC(C)(C)/C=C/C1` [ALPHA-HUMULONE] came in with an MIC in test [1] of 6.25 mg/L (≈ 30.6 µM). The half-maximal inhibitory concentration (IC50) (in the test on KB; in test [2]; with NCI-H187) was over 5 mg/L throughout. Further, the outcome in the test on Plasmodium falciparum was inactive.
In the test with Plasmodium falciparum, `C[C@@H]1CC[C@H]2[C@@H](C)C(=O)O[C@@H]3O[C@@]4(C)CC[C@@H]1[C@]32OO4` [ARTEMISININ] gave an IC50 of 0.001 mg/L (≈ 0.00354 µM).
Turning to `COc1ccc(C[C@H]2c3cc(OC)c(OC)cc3CCN2C)cc1O` [LAUDANIDINE], the outcome in test [1] was inactive. Further, the IC50 in the test on KB is over 5 mg/L; in test [2] it was over 5 mg/L; with Plasmodium falciparum it was 7 mg/L (≈ 20.4 µM); in the test with NCI-H187 it was over 5 mg/L.
For the compound `Cc1c2ccncc2c(C)c2c1[nH]c1ccccc12` [ELLIPTECINE], the results for the IC50 (with KB; in test [2]; in the test with NCI-H187) were 0.36 mg/L (≈ 1.46 µM), 0.26 mg/L (≈ 1.06 µM) and 0.32 mg/L (≈ 1.3 µM), respectively.
With `NNC(=O)c1ccncc1` [ISONIAZID], the MIC in test [1] stood at 0.05 mg/L (≈ 0.365 µM).

(Values after ChEMBL document CHEMBL1141291, “Bioactive constituents of the roots of Polyalthia cerasoides” (J Nat Prod, 2007).)
